Measurements taken from ChEMBL document CHEMBL4400539, “Discovery of a Novel Chemotype of Histone Lysine Methyltransferase EHMT1/2 (GLP/G9a) Inhibitors: Rational Design, Synthesis, Biological Evaluation, and Co-crystal Structure” (J Med Chem, 2019).
Active and inactive are the calls of the source. No cut-off for these calls is given here.

Legend:
[1] = molecular target: T1, Histone-lysine N-methyltransferase EHMT1 (Homo sapiens) (UniProt Q9H9B1); experiment: Inhibition of recombinant human GLP at 10 uM using biotinylated-Histone H3 peptide (1 to 21 residues) after 30 mins by AlphaLISA assay relative to control
T1 sequence (whole entry): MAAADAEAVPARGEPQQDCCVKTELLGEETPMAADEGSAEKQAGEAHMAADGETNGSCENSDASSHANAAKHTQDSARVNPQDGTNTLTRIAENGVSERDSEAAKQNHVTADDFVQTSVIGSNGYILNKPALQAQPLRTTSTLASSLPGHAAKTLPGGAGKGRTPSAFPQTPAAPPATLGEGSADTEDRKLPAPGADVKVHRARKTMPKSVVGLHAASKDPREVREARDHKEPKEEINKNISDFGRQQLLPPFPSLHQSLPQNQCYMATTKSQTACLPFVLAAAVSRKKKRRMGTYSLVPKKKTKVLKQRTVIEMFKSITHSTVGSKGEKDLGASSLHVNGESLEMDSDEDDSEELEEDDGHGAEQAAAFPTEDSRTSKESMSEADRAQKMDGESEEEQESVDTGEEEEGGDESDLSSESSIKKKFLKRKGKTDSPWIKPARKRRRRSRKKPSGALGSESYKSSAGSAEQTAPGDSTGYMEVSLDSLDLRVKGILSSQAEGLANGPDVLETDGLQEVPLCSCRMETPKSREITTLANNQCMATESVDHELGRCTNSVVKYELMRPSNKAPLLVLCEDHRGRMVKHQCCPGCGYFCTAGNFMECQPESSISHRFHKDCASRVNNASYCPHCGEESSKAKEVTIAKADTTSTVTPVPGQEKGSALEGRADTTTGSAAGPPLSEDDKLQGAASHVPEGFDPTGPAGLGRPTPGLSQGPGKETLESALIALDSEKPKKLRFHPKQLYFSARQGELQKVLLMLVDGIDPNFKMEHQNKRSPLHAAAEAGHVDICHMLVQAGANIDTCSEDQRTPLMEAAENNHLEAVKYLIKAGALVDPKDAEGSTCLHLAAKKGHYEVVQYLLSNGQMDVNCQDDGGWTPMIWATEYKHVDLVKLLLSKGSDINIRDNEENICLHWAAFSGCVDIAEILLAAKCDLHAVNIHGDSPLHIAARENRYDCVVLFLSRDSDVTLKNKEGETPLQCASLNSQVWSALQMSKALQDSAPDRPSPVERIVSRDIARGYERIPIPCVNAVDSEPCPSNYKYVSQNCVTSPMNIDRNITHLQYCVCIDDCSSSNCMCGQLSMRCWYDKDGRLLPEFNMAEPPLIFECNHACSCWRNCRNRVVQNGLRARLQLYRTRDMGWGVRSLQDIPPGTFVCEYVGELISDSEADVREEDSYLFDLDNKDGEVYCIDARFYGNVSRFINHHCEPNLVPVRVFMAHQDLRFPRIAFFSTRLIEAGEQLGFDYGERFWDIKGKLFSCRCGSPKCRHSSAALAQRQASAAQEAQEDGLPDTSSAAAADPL

MCF7 [2] = experiment: Cytotoxicity against human MCF7 cells assessed as reduction in cell viability at 0.05 to 50 uM after 48 to 72 hrs by MTT assay; type: cell-based; details: mcf7, 50 µM
Procedure, shortened: (§1)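 MCF-7, MDA-MB-231 and U-343 cells exposed 24, 48 and 72 h to 0.05, 0.5, 5 and 50 μM compound; viability by MTT reduction to formazan versus vehicle; mean ± SD of at least three independent experiments.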

MCF7 [3] = experiment: Cytotoxicity against human MCF7 cells assessed as reduction in cell viability at 0.05 to 50 uM after 24 hrs by MTT assay; type: cell-based; details: mcf7, 24 h; procedure, shortened: as §1
[4] = molecular target: T2, Lysine-specific demethylase 4A (Homo sapiens) (UniProt O75164); experiment: Inhibition of recombinant human JMJD2A at 10 to 25 uM using biotinylated-Histone H3 peptide (1 to 21 residues) as substrate preincubated for 30 mins followed by substrate addition and measured after 60 mins in presence of SAM by AlphaLISA assay relative to control
T2 sequence (whole entry): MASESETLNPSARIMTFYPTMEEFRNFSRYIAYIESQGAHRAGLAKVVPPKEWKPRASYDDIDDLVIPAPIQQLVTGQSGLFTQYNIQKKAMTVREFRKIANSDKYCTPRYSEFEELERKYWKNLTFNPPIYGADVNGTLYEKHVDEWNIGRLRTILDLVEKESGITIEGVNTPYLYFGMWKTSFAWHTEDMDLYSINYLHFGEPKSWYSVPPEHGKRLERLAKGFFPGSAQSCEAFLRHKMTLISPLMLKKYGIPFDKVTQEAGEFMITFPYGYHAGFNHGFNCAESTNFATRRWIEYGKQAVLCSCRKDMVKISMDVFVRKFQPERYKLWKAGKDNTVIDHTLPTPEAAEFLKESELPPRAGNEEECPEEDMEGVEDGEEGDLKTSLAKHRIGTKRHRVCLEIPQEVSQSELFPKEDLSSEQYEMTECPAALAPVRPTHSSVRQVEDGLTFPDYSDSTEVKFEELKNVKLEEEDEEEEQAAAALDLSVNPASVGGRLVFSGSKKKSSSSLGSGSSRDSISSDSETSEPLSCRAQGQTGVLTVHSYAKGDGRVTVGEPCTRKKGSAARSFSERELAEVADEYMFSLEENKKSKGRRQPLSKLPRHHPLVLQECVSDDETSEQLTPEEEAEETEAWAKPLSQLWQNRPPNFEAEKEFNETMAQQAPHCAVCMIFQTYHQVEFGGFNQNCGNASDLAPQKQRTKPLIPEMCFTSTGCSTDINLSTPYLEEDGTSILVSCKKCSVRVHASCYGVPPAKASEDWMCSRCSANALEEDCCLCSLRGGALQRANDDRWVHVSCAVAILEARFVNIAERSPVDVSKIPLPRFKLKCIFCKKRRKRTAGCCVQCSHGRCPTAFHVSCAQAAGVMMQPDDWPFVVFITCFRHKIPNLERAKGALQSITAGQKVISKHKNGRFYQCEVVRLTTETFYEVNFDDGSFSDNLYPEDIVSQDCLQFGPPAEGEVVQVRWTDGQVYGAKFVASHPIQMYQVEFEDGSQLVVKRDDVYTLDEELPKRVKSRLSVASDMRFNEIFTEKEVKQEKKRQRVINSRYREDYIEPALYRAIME

- inhibition [1]: 95%
- inhibition [4]: inactive
Structure (SMILES): COc1cc2c(cc1OCCCN1CCCC1)N=C(C1CCCCC1)CN=C2NC1CCN(C(C)C)CC1
- Activity (MCF7 [2]): Toxic
- Activity (MCF7 [3]): Non-Toxic
